According to ChEMBL document CHEMBL3421615, “Synthesis and identification of unprecedented selective inhibitors of CK1ε” (Eur J Med Chem, 2015):

Assays:
[1] = Antiproliferative activity against human HBL100 cells after 48 hrs incubation by SRB assay; assay type: functional; details: HBL-100, 48 h
Procedure, shortened: (§1)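 Cells kept in RPMI 1640 with 5% heat-inactivated FCS and 2 mM L-glutamine at 37 °C, 5% CO2. Plated at 10 000 (HBL-100, HeLa, SW1573), 15 000 (T-47D) or 20 000 (WiDr) cells/well. Dosing began day 1, in triplicate, over 1–100 range. DMSO stocks at 400× final top concentration; vehicle control 0.25% DMSO. Exposure 48 h, then TCA fixation 60 min at 4 °C. SRB read-out at 492 nm, background-corrected; GI50 from dose–response.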

HeLa = assay: Antiproliferative activity against human HeLa cells after 48 hrs incubation by SRB assay; assay type: functional; procedure, shortened: as §1
SW1573 = assay: Antiproliferative activity against human SW1573 cells after 48 hrs incubation by SRB assay; assay type: functional; details: SW1573, 48 h; procedure, shortened: as §1
T47D = assay: Antiproliferative activity against human T47D cells after 48 hrs incubation by SRB assay; assay type: functional; procedure, shortened: as §1
WiDr = assay: Antiproliferative activity against human WiDr cells after 48 hrs incubation by SRB assay; assay type: functional; procedure, shortened: as §1
[2] = target: Casein kinase I isoform alpha (Homo sapiens) (UniProt P48729); assay: Inhibition of human Casein kinase 1 alpha 1 assessed as residual activity at 10 uM relative to control
Chain of Casein kinase I isoform alpha (Homo sapiens) (P48729 2-337 limits assumed): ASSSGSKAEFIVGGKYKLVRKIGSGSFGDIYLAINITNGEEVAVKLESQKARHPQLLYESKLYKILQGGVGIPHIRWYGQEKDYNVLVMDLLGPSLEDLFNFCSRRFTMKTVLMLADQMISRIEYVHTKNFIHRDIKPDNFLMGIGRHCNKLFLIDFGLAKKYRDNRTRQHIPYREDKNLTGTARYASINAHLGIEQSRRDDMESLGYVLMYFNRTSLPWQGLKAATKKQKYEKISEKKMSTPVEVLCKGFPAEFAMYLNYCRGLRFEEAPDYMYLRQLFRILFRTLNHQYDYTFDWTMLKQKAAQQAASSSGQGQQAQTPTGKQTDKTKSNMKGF
Procedure, shortened: (§2)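 KINOMEscan active-site-directed competition binding run against a 456-kinase panel (scanMAX), each compound at a single 10 µM concentration. Binding reported as percent of control, with DMSO set to 100%Ctrl and a positive control set to 0%Ctrl. Hit cut-off is 35%Ctrl.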

[3] = target: T1, Casein kinase I isoform alpha-like (Homo sapiens) (UniProt Q8N752); assay: Inhibition of human Casein kinase 1 alpha 1-like assessed as residual activity at 10 uM relative to control; procedure, shortened: as §2
T1 sequence (whole entry): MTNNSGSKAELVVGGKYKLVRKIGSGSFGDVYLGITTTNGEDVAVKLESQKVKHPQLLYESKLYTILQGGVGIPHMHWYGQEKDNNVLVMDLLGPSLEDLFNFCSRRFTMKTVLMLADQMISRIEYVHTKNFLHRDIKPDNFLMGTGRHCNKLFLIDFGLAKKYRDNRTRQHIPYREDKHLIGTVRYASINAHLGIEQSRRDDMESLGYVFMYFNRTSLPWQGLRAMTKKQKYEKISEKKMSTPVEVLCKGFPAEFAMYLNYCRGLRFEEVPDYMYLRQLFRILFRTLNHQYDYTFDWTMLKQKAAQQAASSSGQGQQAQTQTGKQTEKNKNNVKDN

[4] = target: Casein kinase I isoform delta (Homo sapiens) (UniProt P48730); assay: Inhibition of human Casein kinase 1 delta assessed as residual activity at 10 uM relative to control; procedure, shortened: as §2
Chain of Casein kinase I isoform delta (Homo sapiens) (P48730 whole entry, looked up, canonical isoform): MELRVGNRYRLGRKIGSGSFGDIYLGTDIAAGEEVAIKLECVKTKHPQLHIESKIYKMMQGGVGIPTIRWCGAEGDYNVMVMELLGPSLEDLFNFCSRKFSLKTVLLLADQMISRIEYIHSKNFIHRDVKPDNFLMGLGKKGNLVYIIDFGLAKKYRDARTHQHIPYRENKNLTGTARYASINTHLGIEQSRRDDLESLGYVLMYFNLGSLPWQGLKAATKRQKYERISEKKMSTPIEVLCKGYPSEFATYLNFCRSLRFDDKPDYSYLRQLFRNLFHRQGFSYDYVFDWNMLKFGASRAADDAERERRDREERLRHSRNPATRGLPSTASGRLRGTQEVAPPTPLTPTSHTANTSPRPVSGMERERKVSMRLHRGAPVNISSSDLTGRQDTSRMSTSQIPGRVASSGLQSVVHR

[5] = target: Casein kinase I isoform epsilon (Homo sapiens, UniProt P49674); assay: Inhibition of human Casein kinase 1 epsilon assessed as residual activity at 10 uM relative to control; procedure, shortened: as §2
Chain of Casein kinase I isoform epsilon (P49674 whole entry, looked up, canonical isoform): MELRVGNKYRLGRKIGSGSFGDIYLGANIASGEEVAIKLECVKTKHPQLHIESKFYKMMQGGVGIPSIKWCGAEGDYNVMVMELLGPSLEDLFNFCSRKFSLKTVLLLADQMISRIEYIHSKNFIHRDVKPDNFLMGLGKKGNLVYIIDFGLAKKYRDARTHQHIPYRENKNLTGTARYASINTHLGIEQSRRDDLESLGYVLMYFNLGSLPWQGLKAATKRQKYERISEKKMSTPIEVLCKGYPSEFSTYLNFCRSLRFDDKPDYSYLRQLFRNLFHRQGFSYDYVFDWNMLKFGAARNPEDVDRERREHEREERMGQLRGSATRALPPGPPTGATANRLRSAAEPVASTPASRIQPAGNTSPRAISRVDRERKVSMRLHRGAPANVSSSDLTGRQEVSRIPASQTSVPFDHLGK

[6] = target: Casein kinase I isoform gamma-1 (Homo sapiens) (UniProt Q9HCP0); assay: Inhibition of human Casein kinase 1 gamma 1 assessed as residual activity at 10 uM relative to control; procedure, shortened: as §2
Chain of Casein kinase I isoform gamma-1 (Homo sapiens) (Q9HCP0 whole entry, looked up, canonical isoform): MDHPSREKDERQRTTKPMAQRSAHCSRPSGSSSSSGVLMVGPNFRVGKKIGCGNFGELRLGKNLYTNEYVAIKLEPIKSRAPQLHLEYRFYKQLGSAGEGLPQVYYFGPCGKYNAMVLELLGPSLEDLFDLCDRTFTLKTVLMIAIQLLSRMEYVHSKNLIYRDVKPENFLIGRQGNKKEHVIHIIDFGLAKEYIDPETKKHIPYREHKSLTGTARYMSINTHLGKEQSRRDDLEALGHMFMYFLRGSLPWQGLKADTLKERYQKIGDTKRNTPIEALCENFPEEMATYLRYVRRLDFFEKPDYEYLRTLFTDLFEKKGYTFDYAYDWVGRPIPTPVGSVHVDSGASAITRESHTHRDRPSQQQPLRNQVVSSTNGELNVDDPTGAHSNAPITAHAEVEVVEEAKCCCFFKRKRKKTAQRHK

[7] = target: Casein kinase I isoform gamma-2 (Homo sapiens) (UniProt P78368); assay: Inhibition of human Casein kinase 1 gamma 2 assessed as residual activity at 10 uM relative to control; procedure, shortened: as §2
Chain of Casein kinase I isoform gamma-2 (Homo sapiens) (P78368 whole entry, looked up, canonical isoform): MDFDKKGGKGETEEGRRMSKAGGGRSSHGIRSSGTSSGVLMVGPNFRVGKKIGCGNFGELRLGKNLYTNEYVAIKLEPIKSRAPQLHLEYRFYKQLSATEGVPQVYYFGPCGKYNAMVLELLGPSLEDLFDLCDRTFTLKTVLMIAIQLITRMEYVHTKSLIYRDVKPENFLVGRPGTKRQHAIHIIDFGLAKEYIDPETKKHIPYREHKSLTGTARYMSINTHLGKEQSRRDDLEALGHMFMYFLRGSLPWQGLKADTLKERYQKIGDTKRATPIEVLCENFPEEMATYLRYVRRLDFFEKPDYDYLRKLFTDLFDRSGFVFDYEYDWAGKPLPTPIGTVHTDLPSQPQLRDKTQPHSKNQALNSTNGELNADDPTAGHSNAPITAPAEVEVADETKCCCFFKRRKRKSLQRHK

[8] = target: Casein kinase I isoform gamma-3 (Homo sapiens) (UniProt Q9Y6M4); assay: Inhibition of human Casein kinase 1 gamma 3 assessed as residual activity at 10 uM relative to control; procedure, shortened: as §2
Chain of Casein kinase I isoform gamma-3 (Homo sapiens) (Q9Y6M4 whole entry, looked up, canonical isoform): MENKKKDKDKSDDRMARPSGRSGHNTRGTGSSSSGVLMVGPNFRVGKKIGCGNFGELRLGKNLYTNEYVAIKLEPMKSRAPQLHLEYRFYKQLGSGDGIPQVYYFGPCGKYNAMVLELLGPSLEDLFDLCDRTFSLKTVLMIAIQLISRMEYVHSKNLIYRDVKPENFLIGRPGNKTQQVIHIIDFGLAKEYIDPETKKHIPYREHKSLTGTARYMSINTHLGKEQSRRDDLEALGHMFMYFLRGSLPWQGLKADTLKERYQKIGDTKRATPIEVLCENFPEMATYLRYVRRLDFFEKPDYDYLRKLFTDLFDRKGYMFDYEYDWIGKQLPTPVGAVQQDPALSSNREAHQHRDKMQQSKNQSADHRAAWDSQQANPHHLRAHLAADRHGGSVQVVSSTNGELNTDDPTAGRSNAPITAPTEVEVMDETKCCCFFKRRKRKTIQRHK

[9] = target: Casein kinase II subunit alpha (Homo sapiens) (UniProt P68400); assay: Inhibition of human Casein kinase 2 alpha 1 polypeptide assessed as residual activity at 10 uM relative to control; procedure, shortened: as §2
Chain of Casein kinase II subunit alpha (Homo sapiens) (P68400 whole entry, looked up): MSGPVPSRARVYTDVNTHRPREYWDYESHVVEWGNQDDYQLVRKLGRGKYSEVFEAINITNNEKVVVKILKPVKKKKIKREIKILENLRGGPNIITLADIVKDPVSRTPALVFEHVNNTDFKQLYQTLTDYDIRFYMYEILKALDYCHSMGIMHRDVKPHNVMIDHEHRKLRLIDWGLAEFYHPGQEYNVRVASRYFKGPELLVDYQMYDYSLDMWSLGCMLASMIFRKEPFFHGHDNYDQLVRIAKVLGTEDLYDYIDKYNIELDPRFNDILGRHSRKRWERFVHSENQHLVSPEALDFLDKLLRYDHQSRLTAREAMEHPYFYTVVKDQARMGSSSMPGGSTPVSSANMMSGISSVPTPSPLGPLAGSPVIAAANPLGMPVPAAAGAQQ

[10] = target: Casein kinase II subunit alpha' (Homo sapiens) (UniProt P19784); assay: Inhibition of human Casein kinase 2 alpha prime polypeptide assessed as residual activity at 10 uM relative to control; procedure, shortened: as §2
Chain of Casein kinase II subunit alpha' (Homo sapiens) (P19784 whole entry, looked up): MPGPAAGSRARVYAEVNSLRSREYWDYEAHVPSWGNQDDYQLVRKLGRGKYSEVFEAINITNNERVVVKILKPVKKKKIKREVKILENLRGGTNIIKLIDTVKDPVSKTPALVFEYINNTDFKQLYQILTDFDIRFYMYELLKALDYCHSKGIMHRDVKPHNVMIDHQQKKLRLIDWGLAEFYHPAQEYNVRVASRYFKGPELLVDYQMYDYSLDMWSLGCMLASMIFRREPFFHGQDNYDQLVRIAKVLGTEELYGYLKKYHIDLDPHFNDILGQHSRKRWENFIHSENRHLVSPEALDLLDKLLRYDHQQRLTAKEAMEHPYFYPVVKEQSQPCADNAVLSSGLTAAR

| Compound | GI50 (HeLa) | GI50 (SW1573) | GI50 (T47D) | Activity [2] | Activity [3] | Activity [4] | Activity [5] | Activity [6] | Activity [7] | Activity [8] | Activity [9] | Activity [10] | GI50 [1] | GI50 (WiDr) |
| --- | --- | --- | --- | --- | --- | --- | --- | --- | --- | --- | --- | --- | --- | --- |
| CCCCCCCCCCCCCCC[C@@H](O)[C@@H](N)[C@@H](C)O | 19 µM | 17 µM | 19 µM | 100% | 100% | 90% | 43% | 100% | 87% | 82% | 71% | 100% | 21 µM | 18 µM |
| CCCCCCCCCCCCCCC[C@@H](O)[C@@H](N)Cc1ccccc1 | 1.3 µM | 2.1 µM | 1.8 µM |  |  |  |  |  |  |  |  |  | 2.9 µM | 2.3 µM |
| CCCCCCCCC[C@@H](O)[C@@H](N)Cc1ccccc1 | 18 µM | 16 µM | 17 µM | 95% | 88% | 93% | 27% | 100% | 96% | 71% | 70% | 100% | 14 µM | 12 µM |
| CCCCCCCCCCCCCCC[C@@H](O)[C@@H](N)CO [DIHYDROSPINGOSINE] | 15 µM | 4.5 µM | 22 µM |  |  |  |  |  |  |  |  |  | 25 µM | 19 µM |
| CCCCCCCCC[C@@H](O)[C@@H](N)CC(C)C | 21 µM | 14 µM | 11 µM |  |  |  |  |  |  |  |  |  | 14 µM | 5.9 µM |
| CCCCCCCCC[C@@H](O)[C@@H](N)C(C)C | 20 µM | 17 µM | 17 µM |  |  |  |  |  |  |  |  |  | 14 µM | 11 µM |
| CCCCCCCCC[C@@H](O)[C@@H](N)Cc1ccc(O)cc1 | 20 µM | 18 µM | 17 µM |  |  |  |  |  |  |  |  |  | 14 µM | 12 µM |
| CCCCCCCCCCCCCCC[C@@H](O)[C@@H](N)C(C)CC (single isomer, unassigned) | 20 µM | 3.4 µM | 17 µM |  |  |  |  |  |  |  |  |  | 2.4 µM | 13 µM |

The next lines start with results.

| GI50 (HeLa) | GI50 (SW1573) | GI50 (T47D) | Activity [2] | Activity [3] | Activity [4] | Activity [5] | Activity [6] | Activity [7] | Activity [8] | Activity [9] | Activity [10] | Compound | GI50 [1] | GI50 (WiDr) |
| --- | --- | --- | --- | --- | --- | --- | --- | --- | --- | --- | --- | --- | --- | --- |
| 21 µM | 7.2 µM | 18 µM |  |  |  |  |  |  |  |  |  | CCCCCCCCCCCCCCC[C@@H](O)[C@@H](N)C(C)C | 4.9 µM | 20 µM |
| 2 µM | 3 µM | 15 µM |  |  |  |  |  |  |  |  |  | COc1cc([C@@H]2c3cc4c(cc3[C@@H](O[C@@H]3O[C@@H]5CO[C@@H](C)O[C@H]5[C@H](O)[C@H]3O)[C@H]3COC(=O)[C@H]23)OCO4)cc(OC)c1O [ETOPOSIDE] | 1.9 µM | 26 µM |
| 9.2 µM | 9.5 µM | 12 µM |  |  |  |  |  |  |  |  |  | CCCCCCCCC[C@@H](O)[C@H](C)N | 6.6 µM | 17 µM |
| 20 µM | 13 µM | 14 µM |  |  |  |  |  |  |  |  |  | CCCCCCCCC[C@@H](O)[C@@H](N)C(C)CC (single isomer, unassigned) | 13 µM | 2.3 µM |
| 17 µM | 17 µM | 16 µM |  |  |  |  |  |  |  |  |  | CCCCCCCCC[C@@H](O)[C@@H](N)[C@@H](C)O | 13 µM | 14 µM |
| 19 µM | 2.8 µM | 15 µM | 93% | 91% | 89% | 48% | 98% | 94% | 93% | 84% | 100% | CCCCCCCCCCCCCCC[C@@H](O)[C@@H](N)CC(C)C | 2.4 µM | 4.9 µM |
| 2.6 µM | 1.3 µM | 0.9 µM | 100% | 100% | 100% | 60% | 98% | 100% | 100% | 87% | 98% | CCCCCCCCCCCCCCC[C@@H](O)[C@H](C)N | 2.3 µM | 0.7 µM |
